AI-2 QS mod = modulates the Vibrio harveyi AI-2 quorum sensing system; activity change, % at 7.5 µM; 300,000 compounds, 0.4% hits; Vibrio harveyi JMH597 AI-2 luminescence/OD600 ratio, 9 h; hits give low values; strain lacks LuxN and CqsS sensors; 0 = neutral-control median; in the data active = activity change below about -75%, passing the limit was not always enough;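 also: luminescence divided by OD600 gain over 9 h not by final OD600 alone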
SUMO Mot1 rescue = blocks SUMOylation pathway, rescuing yeast Mot1-301 growth | S. cerevisiae Mot1-301 growth rescue, ATP luminescence, 38.5C; percent above DMSO median, 100 means doubled | growth rescue, % at 18.8 µM | 320,000 compounds, 1% hits | AID 2716;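 active = every valid replicate shows activation above 250% relative to neutral control wells; inactive = the rest, any valid replicate at or below 250%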;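 also: OY570 slx delta 5 strain wells were the positive control but not used for scaling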
KCNQ1 pot = potentiators or activators of human KCNQ1 potassium channel | P51787 | CHO-K1 KCNQ1, thallium flux FluxOR fluorescence; hits give high values | 310,000 compounds, 0.35% hits | B-score at 10 µM | AID 2648;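 active = fluorescence ratio B-score, a plate-corrected score, at least three library SD, with initial intensity B-score within 5 SD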
Target sequence (P51787 whole entry, looked up): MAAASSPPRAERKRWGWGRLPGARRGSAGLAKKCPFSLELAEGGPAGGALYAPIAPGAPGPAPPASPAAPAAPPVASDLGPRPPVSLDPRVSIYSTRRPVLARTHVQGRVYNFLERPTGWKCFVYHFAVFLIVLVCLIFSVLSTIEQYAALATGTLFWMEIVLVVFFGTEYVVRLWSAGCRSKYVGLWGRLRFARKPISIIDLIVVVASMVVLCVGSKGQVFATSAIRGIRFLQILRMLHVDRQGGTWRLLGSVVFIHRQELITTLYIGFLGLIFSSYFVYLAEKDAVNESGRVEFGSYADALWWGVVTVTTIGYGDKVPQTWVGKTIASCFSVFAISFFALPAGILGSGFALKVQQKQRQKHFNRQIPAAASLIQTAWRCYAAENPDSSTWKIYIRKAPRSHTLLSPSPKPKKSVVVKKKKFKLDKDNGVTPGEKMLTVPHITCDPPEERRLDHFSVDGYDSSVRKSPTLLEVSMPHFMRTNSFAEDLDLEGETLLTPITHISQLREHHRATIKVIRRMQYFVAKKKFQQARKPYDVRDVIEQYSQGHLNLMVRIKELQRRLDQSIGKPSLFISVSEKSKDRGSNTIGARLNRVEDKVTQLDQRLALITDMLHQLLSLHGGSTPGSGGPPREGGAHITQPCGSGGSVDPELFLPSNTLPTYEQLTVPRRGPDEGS
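System: CHO-K1 cells stably expressing KCNQ1 / Medium: assay buffer for compound exposure, DMSO matched across wells / Reagent: thallium- and potassium-containing depolarizing buffer / Compound: one concentration, matched DMSO / Incubation: 20 min compound pretreatment at room temperature / Measured by: kinetic FluxOR fluorescence, 10 s baseline plus 110 s post-stimulus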
KCNQ1 block = inhibitors of human KCNQ1 potassium channel; CHO-K1 KCNQ1, FluxOR thallium flux fluorescence; hits give high values; AID 2642; 310,000 compounds, 1.3% hits; P51787; B-score at 10 µM;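 active = compounds whose thallium flux B-score, printed positive for inhibition, exceeds three library SD while starting fluorescence stays within three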;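 also: channel opened by potassium depolarization with thallium stimulus after 20 min compound exposure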
Cl transport mod = KCC2 (human) Cl- transport modulation; KCC2 cells, thallium flux FluoZin-2 fluorescence; AID 1456; B-score of Tl+ flux slope (higher = more flux/activation; lower = inhibition) at 10 µM; 190,000 compounds, 2.2% hits;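 active = thallium flux slope and its plate-corrected score both differing from the plate sample mean at a set confidence after two filtering rounds, in either direction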;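 also: slope of fluorescence scaled to starting intensity during 10 to 20 s after thallium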
hERG rescue = shields human hERG channel from block by proarrhythmic agents. activation (rescue from dofetilide block), less the hit threshold, % at 10 µM. 310,000 compounds, 0.51% hits. Q12809. CHO-hERG, FluxOR thallium flux, dofetilide IC70 present. AID 1511;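 active = activation above the mean of controls blocked by dofetilide plus 5 SD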;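 also: thallium influx through hERG after potassium depolarization seen as dye fluorescence rise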
KCNQ1 block val = human KCNQ1 channel inhibition, validation assay; 1,600 compounds, 93% hits; KCNQ1 cell line, FluxOR thallium flux fluorescence; AID 588353; inhibition, % at 10 µM; shares compounds with KCNQ1 block;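 active = primary screen active, with duplicate mean exceeding buffer control mean plus 3 SD of buffer wells, cut at about 28% in these data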;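 also: 0% = buffer control ratio and 100% = XE991 inhibitor control ratio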
CHO Tl flux = KCNQ1 inhibitor counter-screen hit in parental CHO cells; shares compounds with KCNQ1 block; parental CHO-K1, FluxOR thallium flux fluorescence ratio; hits give low values; zero means no signal rise above baseline; fluorescence ratio (Tl flux) at 10 µM; 1,600 compounds, 21% hits;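 active = mean of duplicate thallium-flux fluorescence ratios in parental host cells more than 5 SD below the buffer control mean, cut at about 0.38 in these data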;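 also: ratio is peak minus minimum fluorescence divided by baseline fluorescence; actives read low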
KCNQ1 ephys val = human KCNQ1 inhibition validated by electrophysiology. calls only at 10 µM. shares compounds with KCNQ1 block. 490 compounds, 20% hits. KCNQ1-CHO cells, automated patch clamp current;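 active = KCNQ1 current drop exceeding 3 SD of negative control wells, seen in both duplicate runs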;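 also: steady state current during a 2 s step from -80 to +40 mV; negative values mean current inhibition and positive values mean potentiation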
KCNQ2 inh = selectivity of KCNQ1 inhibitors: inhibition of rat KCNQ2 channel; 1,600 compounds, 71% hits; shares compounds with KCNQ1 block; inhibition, % at 10 µM; KCNQ2 cells, FluxOR thallium flux fluorescence; AID 651746;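 active = mean percent inhibition of the KCNQ2 thallium signal more than 5 SD above the buffer-only control wells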;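 also: KCNQ2 expressed in CHO cells; 0% = buffer control wells and 100% = XE-991 inhibitor control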
KCNQ1-KCNE1 inh = KCNQ1 inhibitor that also blocks human KCNQ1/KCNE1 channel; shares compounds with KCNQ1 block; KCNQ1/KCNE1 cells, FluxOR thallium flux fluorescence; inhibition, % at 10 µM; 1,600 compounds, 77% hits;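 active = mean percent inhibition of duplicate wells above the buffer-only control mean plus 3 SD of those controls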;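 also: 0% = buffer only wells and 100% = XE-991 inhibitor control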
* marks the source's active call; other numbers are inactive results; i = inactive; x = no result shown; + = active, no number. Compounds with a hit are over-represented: about 4.2% of the library has one in this group of screens.

SMILES	AI-2 QS mod	SUMO Mot1 rescue	KCNQ1 pot	KCNQ1 block	Cl transport mod	hERG rescue	KCNQ1 block val	CHO Tl flux	KCNQ2 inh	KCNQ1-KCNE1 inh	others
CN(C)CCCOC(=O)c1ccccc1	14.7	-2.9	i	i	-0.159	-3.7	x	x	x	x
Cc1ccc(C)n1-c1nn(S(=O)(=O)c2ccccc2)c2cccc(F)c12	14.3	-5.5	i	i	1.12	-3.1	x	x	x	x
CC(C)c1nc(SCC(=O)N2c3ccccc3CC2C)c2ccccc2n1 (stereo not given)	28.7	4.3	i	9*	-1.66	-12.4	74.5*	0.377*	95.7%*	71.5%*
CC(=O)NC12CC3CC(C1)CC(C(=O)OCC(=O)Nc1ncc(Cl)cc1Cl)(C3)C2	23.5	-20.2	i	i	0.41	-15.5	x	x	x	x
Cn1nc(-c2ccccc2)cc1NC(=O)Nc1ccc(C(C)(C)C)cc1	30.3	89.4	i	9*	0.988	-8.4	72.0*	0.483	i	42.5%*
O=C(NCC1CCCO1)C1CCN(S(=O)(=O)c2cccc3nonc23)CC1 (stereo not given)	15.1	7.3	i	i	1.1	-7.3	x	x	x	x
O=C(Nc1cc(Cl)cc(Cl)c1)C(c1ccccc1)N1CCCCC1 (stereo not given)	10.8	4.1	i	8*	1.52	-8.1	120.5*	0.363*	122.3%*	114.0%*
c1ccc(-c2nc(N3CCCCC3)nc3ccccc23)cc1	23.1	x	i	7*	1.91	-12.3	118.0*	0.413	112.7%*	174.0%*	KCNQ1 ephys val=i
Cc1ccccc1OCC(=O)Nc1ccccc1N1CCCCC1	17.0	-22.5	i	8*	-1.36	-8.9	120.5*	0.459	95.3%*	170.0%*	KCNQ1 ephys val=i
COc1ccccc1NC(=O)N(Cc1ccccc1)c1ccccn1	-0.8	x	i	7*	x	-6.7	95.0*	0.424	85.0%*	101.5%*	KCNQ1 ephys val=i
O=C(CN(c1ccc(Cl)c(Cl)c1)S(=O)(=O)c1ccccc1)N1CCc2ccccc2C1	10.7	x	i	6*	-0.116	-6.3	56.5*	0.339*	119.0%*	95.5%*
C=CCN1C(=O)C(Cc2ccc(OCC)cc2)S/C1=N\N=C\c1cccs1 (stereo not given)	23.0	9.6	i	i	-0.448	-4.6	x	x	x	x
Cc1ccc(S(=O)(=O)c2c(N)n(Cc3ccco3)c3nc4ccccc4nc23)cc1	28.7	-15.5	i	7*	x	-12.8	99.0*	0.376*	74.0%*	165.5%*
COC(=O)CCSC(=S)N1CCOCC1	20.8	-0.9	i	i	0.937	-11.5	x	x	x	x
O=C(CSc1nncn1-c1cccnc1)Nc1cccc(C(F)(F)F)c1	-17.6	1.0	i	i	x	-2.3	x	x	x	x
CCN1CCN(CCNC(=O)c2ccc3nc(-c4cccc(C)c4)c(-c4cccc(C)c4)nc3c2)CC1	20.2	30.7	i	8*	x	-32.0	76.0*	0.315*	91.3%*	162.5%*
Cn1ncc(Cl)c1C(=O)N1CCN(c2ccc(Cl)c(Cl)c2)CC1	-0.9	5.3	i	12*	x	-19.7	120.0*	0.433	98.0%*	87.0%*	KCNQ1 ephys val=i
O=C(NC(NC1CCS(=O)(=O)C1)C(Cl)(Cl)Cl)c1ccc(Br)cc1 (stereo not given)	15.6	15.5	i	10*	x	-14.1	64.5*	0.513	87.7%*	36.5%*
N#CC(c1ccccc1)(c1ncc(C(F)(F)F)cc1Cl)N1CCOCC1 (stereo not given)	22.9	16.1	i	6*	x	-11.4	74.5*	0.473	99.0%*	84.0%*
Cc1cccc(/C=C2\Oc3cc(OS(C)(=O)=O)ccc3C2=O)c1	32.4	3.7	i	i	-0.75	-4.3	x	x	x	x
O=C(OCC(=O)N(C1CCCCC1)C1CCCCC1)c1ccccc1O	10.7	17.6	i	7*	x	-7.0	116.0*	0.396	123.7%*	179.0%*	KCNQ1 ephys val=+
Cc1ccccc1NC(=O)CC(O)(C(F)(F)F)C(F)(F)F	10.8	69.3	i	i	x	-18.3	x	x	x	x
Cc1cc(S(=O)(=O)NC(C)c2nnc3ccccn23)ccc1Br (stereo not given)	x	4.4	x	x	x	x	x	x	x	x
Cc1cc(C)nc(NC(=O)c2ccc(COc3ccccc3Cl)cc2)c1	14.2	8.1	i	8*	0.215	-6.2	103.0*	0.447	106.0%*	123.0%*	KCNQ1 ephys val=i
COC(=O)C(C)N(C(=O)c1cccc(Cl)c1)c1c(C)cccc1C (stereo not given)	20.3	-19.7	i	i	-0.664	-8.2	x	x	x	x
SMILES	AI-2 QS mod	SUMO Mot1 rescue	KCNQ1 pot	KCNQ1 block	Cl transport mod	hERG rescue	KCNQ1 block val	CHO Tl flux	KCNQ2 inh	KCNQ1-KCNE1 inh	others
O=C(Nc1ccc(F)cc1)c1ccccc1NS(=O)(=O)N1CCCC1	-0.3	-4.2	i	7*	-0.863	-9.5	82.0*	0.537	67.3%*	i
c1ccc2c(-c3nc(C4CCCCC4)no3)cc(-c3ccncc3)nc2c1	18.6	-6.9	i	7*	0.27	-8.7	84.5*	0.501	93.0%*	79.0%*
CC(N=c1ccccn1C(=O)Nc1ccc(Cl)cc1)c1ccco1 (stereo not given)	12.7	-6.5	i	10*	0.606	-6.7	62.5*	0.491	61.0%*	i
O=C(C1CCC(CNS(=O)(=O)c2cccc3cccnc23)CC1)N1CCCC1 (stereo not given)	9.5	259.8	i	i	-0.249	-1.0	x	x	x	x
Cc1nc(-c2ccc(S(=O)(=O)N3CCN(c4cccc(C)c4C)CC3)cc2)co1	19.7	0.2	i	6*	x	-7.9	74.0*	0.501	103.7%*	112.0%*
CN(c1ccccc1)S(=O)(=O)c1ccc(C(=O)OCC(=O)NCc2cccs2)cc1	-2.6	46.0	i	6*	-0.0344	-11.6	38.5*	0.469	69.3%*	i
CC(C)Cn1c(N)c(C(=O)COC(=O)CC23CC4CC(CC(C4)C2)C3)c(=O)n(C)c1=O	21.9	-13.1	i	12*	-0.606	-16.6	143.5*	0.297*	124.0%*	186.0%*
Cc1cc(OC(C)C(=O)NCc2ccccn2)c2c(C)c(C)c(=O)oc2c1 (stereo not given)	34.4	160.7	i	i	x	-6.5	x	x	x	x
O=C(COC(=O)c1ccc([N+](=O)[O-])s1)NCc1ccccc1	23.4	-3.1	i	i	-0.000818	-1.4	x	x	x	x
CCCNC(=O)c1ccc2nc(-c3ccccc3)c(-c3ccccc3)nc2c1	20.1	-1.0	i	i	-0.673	-3.1	x	x	x	x
C/C(=N\NC(=O)c1ccccc1OCc1ccc(F)cc1)c1ccccn1	x	16.1	x	x	x	x	x	x	x	x

Screens: PubChem BioAssay, several laboratories
